Values joined by “and” are separate entries in the source; they are usually repeats but may differ in a detail not shown here. Equal entries are not always repeated.
Legend:
MDA-MB-435 [1] = test: Cytotoxicity against paclitaxel resistant LCC6-MDR-MDR1 transfected cell line; format: functional, cell-based; conditions: Homo sapiens
MDA-MB-435 [2] = test: Inhibition of LCC6-WT-human breast carcinoma cell line growth was determined at 10 uM; format: functional
MDA-MB-435 [3] = test: Inhibition of LCC6-MDR-MDR1 transfected cell line growth was determined at 10 uM; format: functional; conditions: Homo sapiens
MDA-MB-435 [4] = test: Cytotoxicity against paclitaxel sensitive LCC6-WT-human breast carcinoma cell line; format: functional, cell-based
MDA-MB-435 [5] = test: Inhibition of LCC6-MDR human breast carcinoma cell line growth was determined at 1 uM; No growth inhibition; format: functional, cell-based
MDA-MB-435 [6] = test: Inhibition of LCC6-MDR human breast carcinoma cell line growth was determined at 5 uM; No growth inhibition; format: functional, cell-based
MDA-MB-435 [7] = test: Percent reduction of inhibitory concentration against LCC6-MDR human breast cancer cell line at 5 uM concentration; format: functional; conditions: for Reduction: in the assay text read “at 1 uM concentration” for “at 5 uM concentration”
Method in brief: (§1)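 Paclitaxel was tested against MDR1-transfected LCC6-MDR cells while co-administered with each reversal agent at fixed concentrations (four levels overall). Paclitaxel IC50 was determined under each condition. Percent IC50 reduction, taken as reversal activity, was calculated relative to paclitaxel alone.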

MDA-MB-435 [8] = test: Percent reduction of inhibitory concentration against LCC6-MDR human breast cancer cell line at 1 uM concentration
MDA-MB-435 [9] = test: Reversal activity against LCC6-MDR human breast carcinoma cell line; format: functional; method in brief: as §1
MDA-MB-435 [10] = test: Inhibitory concentration against LCC6-MDR human breast cancer cell line; format: functional, cell-based; method in brief: as §1

IC50 reduction (MDA-MB-435 [7]) | Structure (SMILES) | IC50 (MDA-MB-435 [1]) | IC50 (MDA-MB-435 [4]) | inhibition (MDA-MB-435 [5]) | inhibition (MDA-MB-435 [6]) | also measured
– | COc1cc(NC(C)CCCNS(=O)(=O)c2ccc3ccccc3c2)c2ncccc2c1 (centres undefined) | > 10000 nM | > 10000 nM | – | – | inhibition at 10 µM (MDA-MB-435 [2]): 16%; inhibition at 10 µM (MDA-MB-435 [3]): 8%
– | CC(=O)O[C@H]1C(=O)[C@@]2(C)C([C@H](OC(=O)c3ccccc3)[C@]3(O)C[C@H](OC(=O)[C@H](O)[C@@H](NC(=O)c4ccccc4)c4ccccc4)C(C)=C1C3(C)C)[C@]1(OC(C)=O)CO[C@@H]1C[C@@H]2O.COc1cc(NC(C)CCCN(Cc2ccccc2)S(=O)(=O)c2ccc3ccccc3c2)c2ncccc2c1 (some centres undefined) [listing 1 of 2 here] | – | – | No inhibition | No inhibition | –
– | CC(=O)O[C@H]1C(=O)[C@@]2(C)C([C@H](OC(=O)c3ccccc3)[C@]3(O)C[C@H](OC(=O)[C@H](O)[C@@H](NC(=O)c4ccccc4)c4ccccc4)C(C)=C1C3(C)C)[C@]1(OC(C)=O)CO[C@@H]1C[C@@H]2O.O=S(=O)(c1ccc2ccccc2c1)N(CCCCCCNc1ccnc2cc(Cl)ccc12)Cc1ccccc1 (some centres undefined) [listing 1 of 2 here] | – | – | No inhibition | No inhibition | –
– | O=S(=O)(c1ccc2ccccc2c1)N(CCCCCCNc1ccnc2cc(Cl)ccc12)Cc1ccccc1 | 2000 nM | 1700 nM | – | – | –
96% | CC(=O)O[C@H]1C(=O)[C@@]2(C)C([C@H](OC(=O)c3ccccc3)[C@]3(O)C[C@H](OC(=O)[C@H](O)[C@@H](NC(=O)c4ccccc4)c4ccccc4)C(C)=C1C3(C)C)[C@]1(OC(C)=O)CO[C@@H]1C[C@@H]2O.COc1cc(NC(C)CCCN(Cc2ccccc2)S(=O)(=O)c2ccc3ccccc3c2)c2ncccc2c1 (some centres undefined) [listing 2 of 2 here] | – | – | – | – | Reduction (MDA-MB-435 [8]): 55%
– | CC(=O)O[C@H]1C(=O)[C@@]2(C)C([C@H](OC(=O)c3ccccc3)[C@]3(O)C[C@H](OC(=O)[C@H](O)[C@@H](NC(=O)c4ccccc4)c4ccccc4)C(C)=C1C3(C)C)[C@]1(OC(C)=O)CO[C@@H]1C[C@@H]2O.O=S(=O)(c1ccc2ccccc2c1)N(CCCCNc1ccnc2cc(Cl)ccc12)Cc1ccccc1 (some centres undefined) [listing 1 of 2 here] | – | – | No inhibition | No inhibition | –
– | O=S(=O)(c1ccc2ccccc2c1)N(CCCCNc1ccnc2cc(Cl)ccc12)Cc1ccccc1 | > 10000 nM | > 10000 nM | – | – | inhibition at 10 µM (MDA-MB-435 [2]): 6%; inhibition at 10 µM (MDA-MB-435 [3]): 3%
99% and 54% and 39% | CC(=O)O[C@H]1C(=O)[C@@]2(C)C([C@H](OC(=O)c3ccccc3)[C@]3(O)C[C@H](OC(=O)[C@H](O)[C@@H](NC(=O)c4ccccc4)c4ccccc4)C(C)=C1C3(C)C)[C@]1(OC(C)=O)CO[C@@H]1C[C@@H]2O.O=S(=O)(c1ccc2ccccc2c1)N(CCCCCCNc1ccnc2cc(Cl)ccc12)Cc1ccccc1 (some centres undefined) [listing 2 of 2 here] | – | – | – | – | Reversal activity (MDA-MB-435 [9]): 99%
0% | CC(=O)O[C@H]1C(=O)[C@@]2(C)[C@H]([C@H](OC(=O)c3ccccc3)[C@]3(O)C[C@H](OC(=O)[C@H](O)[C@@H](NC(=O)c4ccccc4)c4ccccc4)C(C)=C1C3(C)C)[C@]1(OC(C)=O)CO[C@@H]1C[C@@H]2O [PACLITAXEL] | 612 nM | 8 nM | – | – | IC50 (MDA-MB-435 [10]): 490 nM
– | COc1cc(NC(C)CCCN(Cc2ccccc2)S(=O)(=O)c2ccc3ccccc3c2)c2ncccc2c1 (centres undefined) | > 10000 nM | > 10000 nM | – | – | inhibition at 10 µM (MDA-MB-435 [2]): 0%; inhibition at 10 µM (MDA-MB-435 [3]): 8%
99% | CC(=O)O[C@H]1C(=O)[C@@]2(C)C([C@H](OC(=O)c3ccccc3)[C@]3(O)C[C@H](OC(=O)[C@H](O)[C@@H](NC(=O)c4ccccc4)c4ccccc4)C(C)=C1C3(C)C)[C@]1(OC(C)=O)CO[C@@H]1C[C@@H]2O.O=S(=O)(c1ccc2ccccc2c1)N(CCCCNc1ccnc2cc(Cl)ccc12)Cc1ccccc1 (some centres undefined) [listing 2 of 2 here] | – | – | – | – | Reduction (MDA-MB-435 [7]): 70%
– | CC(=O)O[C@H]1C(=O)[C@@]2(C)C([C@H](OC(=O)c3ccccc3)[C@]3(O)C[C@H](OC(=O)[C@H](O)[C@@H](NC(=O)c4ccccc4)c4ccccc4)C(C)=C1C3(C)C)[C@]1(OC(C)=O)CO[C@@H]1C[C@@H]2O.COc1cc(NC(C)CCCNS(=O)(=O)c2ccc3ccccc3c2)c2ncccc2c1 (some centres undefined) [listing 1 of 2 here] | – | – | No inhibition | No inhibition | –
97% | CC(=O)O[C@H]1C(=O)[C@@]2(C)C([C@H](OC(=O)c3ccccc3)[C@]3(O)C[C@H](OC(=O)[C@H](O)[C@@H](NC(=O)c4ccccc4)c4ccccc4)C(C)=C1C3(C)C)[C@]1(OC(C)=O)CO[C@@H]1C[C@@H]2O.COc1cc(NC(C)CCCNS(=O)(=O)c2ccc3ccccc3c2)c2ncccc2c1 (some centres undefined) [listing 2 of 2 here] | – | – | – | – | Reduction (MDA-MB-435 [7]): 36%
